Assay results published in paper PMC10664564 (Chemical Science, 2023).
Values belong to the molecule of their own block, whether it stands above or below them.

Legend:
Recombinant SQS (31-370) = target: T1, Recombinant SQS (31-370) (Homo sapiens, UniProt P37268); experiment: In vitro SQS activity assay; format: biochemical; conditions: compound at 1 μM, positive control
T1 sequence (P37268 31-370): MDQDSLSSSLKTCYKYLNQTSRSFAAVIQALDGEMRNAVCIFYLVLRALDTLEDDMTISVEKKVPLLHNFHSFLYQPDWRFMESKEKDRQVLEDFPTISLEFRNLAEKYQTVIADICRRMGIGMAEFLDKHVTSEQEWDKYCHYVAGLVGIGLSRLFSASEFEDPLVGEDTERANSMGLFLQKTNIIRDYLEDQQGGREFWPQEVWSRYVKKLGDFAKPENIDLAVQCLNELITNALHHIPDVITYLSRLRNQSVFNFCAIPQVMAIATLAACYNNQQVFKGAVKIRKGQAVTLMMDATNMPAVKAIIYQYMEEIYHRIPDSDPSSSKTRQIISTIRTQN

HeLa cells = experiment: Cell viability assay ± MBCD; format: cell-based, human; conditions: 72 h
Procedure, shortened: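 HeLa cells grown 72 h in FBS-containing medium with methyl β-cyclodextrin at 3 mM (a concentration set as non-toxic for HeLa), treated with a range of test compound concentrations; viability read; n = 3, mean ± SD of one biological replicate shown.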

[1] = phase II and III clinical trials, development stopped; cited from earlier work
SQS = target: T2, SQS (Homo sapiens, UniProt P37268); experiment: Western blot of SQS protein levels in HeLa cells; format: cell-based; conditions: 18 h, 10 μM
T2 sequence (P37268 1-417): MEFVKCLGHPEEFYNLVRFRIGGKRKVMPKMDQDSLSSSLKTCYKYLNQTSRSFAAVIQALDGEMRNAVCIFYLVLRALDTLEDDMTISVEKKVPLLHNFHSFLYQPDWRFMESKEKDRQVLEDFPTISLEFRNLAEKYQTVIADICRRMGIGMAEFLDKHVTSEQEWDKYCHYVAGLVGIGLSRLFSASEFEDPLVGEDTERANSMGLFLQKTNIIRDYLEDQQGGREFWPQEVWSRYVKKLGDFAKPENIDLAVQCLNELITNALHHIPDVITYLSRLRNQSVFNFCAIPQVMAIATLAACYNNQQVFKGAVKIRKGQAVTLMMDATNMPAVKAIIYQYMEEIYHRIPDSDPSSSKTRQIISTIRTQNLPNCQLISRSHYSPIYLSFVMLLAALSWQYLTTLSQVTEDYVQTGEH
Procedure, shortened: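 HeLa cells were exposed to test compound, usually for 18 h, and SQS was detected by western blot (n = 2–4). DC50 and Dmax came from an 18 h dose–response (n = 4, mean ± SEM). A time course used 10 μM. Inhibitor arms were pre-incubated 2 h with MG132 (20 μM), chloroquine (20 μM) or MLN4924 (5 μM). A turnover arm used cycloheximide at 100 μg mL−1.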

inhibition of SQS activity (Recombinant SQS (31-370)): completety inhibited the reaction
SMILES: C=C(CC[C@]12O[C@H](C(=O)O)[C@@](O)(C(=O)O)[C@](C(=O)O)(O1)[C@H](OC(=O)/C=C/[C@@H](C)C[C@@H](C)CC)[C@H]2O)[C@@H](OC(C)=O)[C@H](C)Cc1ccccc1 [ZAA, zaragozic acid A]
cell viability under cholesterol depletion (HeLa cells; MBCD 3 mM, 5 and 10 μM): completely abolish cell viability
cell viability (HeLa cells; standard conditions (DMEM 10% FBS)): neither ZAA nor KY02111 adversely affected cell viability

SMILES: COc1cccc([C@H]2O[C@H](CC(=O)N3CCC(CC(=O)O)CC3)C(=O)N(CC(C)(C)COC(C)=O)c3ccc(Cl)cc32)c1OC [TAK-475, lapaquistat acetate]
clinical safety finding [1]: hepatotoxicity accompanied by elevated bilirubin levels

SQS levels, tool compound alone (SQS): marked accumulation of SQS
SMILES: CCNCCN(CC)c1nc(Nc2ccc3ncoc3c2)nc(N[C@@H](C)C2CCCCC2)n1 [LS-102]
